Bioassay records deposited in PubChem BioAssay by The Scripps Research Institute Molecular Screening Center.
Shown are actives, neighbours in structure and some others; about 3.4% of the full set was active somewhere.
TAAR1 agonist = human TAAR1 agonists, primary screen, Fluo-8 calcium fluorescence, CHO RD-HGA16 cells; activation, % at 3 µM; hit rate 0.99% among 360,000; vehicle wells 0%, saturating PEA agonist 100%; Trace amine-associated receptor 1 (Homo sapiens), Q96RJ0;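 active = activation above the mean activation of all test compounds in the run plus 3 SD, cut at about 38% in these data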
Target sequence (Q96RJ0 whole entry, looked up): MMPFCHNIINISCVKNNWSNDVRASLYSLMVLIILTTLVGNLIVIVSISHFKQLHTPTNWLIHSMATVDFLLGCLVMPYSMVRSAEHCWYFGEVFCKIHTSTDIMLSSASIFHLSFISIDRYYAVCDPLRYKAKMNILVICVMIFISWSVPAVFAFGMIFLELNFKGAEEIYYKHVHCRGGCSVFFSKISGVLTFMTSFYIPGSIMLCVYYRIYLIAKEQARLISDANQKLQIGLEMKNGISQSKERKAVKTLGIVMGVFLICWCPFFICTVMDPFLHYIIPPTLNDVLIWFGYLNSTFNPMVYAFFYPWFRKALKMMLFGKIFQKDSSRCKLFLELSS
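Test system: RD-HGA16 (CHO) cells co-expressing Gα16 and hTAAR1 | Doses: Single dose, 3 µM | Schedule: 17-24 h seeding, 75 min 37 °C dye, 30 min RT | Evaluation: % activation from peak over basal fluorescence ratio, DMSO-to-PEA scaled | Technique: Kinetic Fluo-8 calcium fluorescence | Benchmarks: Low control DMSO, high control PEA (EC100)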
CHRM1 PAM = human M1 muscarinic receptor positive allosteric modulators, primary screen, CHO-K1 cells, Fluo-8 calcium fluorescence, 1536-well; activation, % at 3 µM; AID 588819, 2011; Muscarinic acetylcholine receptor M1 (Homo sapiens), P11229; hit rate 0.088% among 360,000; CHO-K1 hM1, ACh EC20; 0% = ACh EC20, 100% = maximal ACh; in the data active = activation above about 19%, passing the limit was not always enough
M1 ag = human M1 muscarinic receptor agonists, primary screen, Fluo-8 calcium fluorescence, CHO-K1 cells, HTS | CHO-K1 hM1, agonist mode; 0% DMSO, 100% acetylcholine EC100 | activation, % at 3 µM | hit rate 0.33% among 360,000 | AID 588814, 2011;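 active = activation above the run's mean compound activation plus 3 SD, cut at about 16% in these data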;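 note: peak over basal fluorescence ratio within a 140 s kinetic read after compound addition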
TAAR1 antagonist = human TAAR1 antagonists, primary screen, Fluo-8 calcium fluorescence, CHO RD-HGA16 cells; Trace amine-associated receptor 1 (Homo sapiens), Q96RJ0; antagonist; inhibition, % at 3 µM; hit rate 1.5% among 360,000; AID 624466, 2012;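 active = inhibition above a per-plate cutoff, the mean inhibition of test compounds on that plate plus 3 SD, cut at about 49% in these data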
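Assay system: CHO-derived RD-HGA16 cells stably expressing human TAAR1 plus Gα16. Timing: 140 s kinetic read after compound, 140 s after agonist. Technique: kinetic Fluo-8 calcium fluorescence measurement. Measure: % inhibition of agonist calcium response.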
CHRM1 antagonist = human M1 muscarinic receptor antagonists, primary screen, CHO-K1 cells, Fluo-8 calcium fluorescence, 1536-well; hit rate 1.3% among 360,000; AID 588852, 2011; inhibition, % at 3 µM; Muscarinic acetylcholine receptor M1 (Homo sapiens), P11229; CHO-K1 hM1, ACh EC80 antagonist;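 active = percent inhibition above its own plate's cutoff, namely the mean of that plate's compound wells plus 3 SD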;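 note: peak over basal fluorescence ratio during 140 s after agonist addition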
TAAR1 ag conf = human TAAR1 agonists, retest of hits, confirmation, Fluo-8 calcium fluorescence, CHO RD-HGA16 cells | scaled: DMSO 0%, maximal phenethylamine 100% | activation, % at 3 µM | shares compounds with TAAR1 agonist | hit rate 82% among 2,400 | AID 651783, 2012;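 active = activation above a cutoff set at the run's mean compound activation plus 3 SD, cut at about 39% in these data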
Ga16 ag counter = nonselective calcium mobilization agonists, CHO-Ga16 cells, counter-screen for hTAAR1 agonist project, cell-based, fluorescence, CHO-Ga16 parental line; AID 651787, 2012; shares compounds with TAAR1 agonist; activation, % at 3 µM; Fluo-8 calcium fluorescence; normalized to maximal ATP response, DMSO zero; hit rate 50% among 2,400;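 active = activation above the run cutoff, the mean activation over all tested wells plus 3 SD, cut at about 12% in these data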
TAAR1 desens = TAAR1 desensitization by agonist hits, confirmation, counter-screen for TAAR1 agonist project, cell-based, fluorescence, tachyphylaxis. AID 651951, 2012. CHO RD-HGA16 hTAAR1, Fluo-8 calcium, beta-PEA response inhibition. hit rate 46% among 2,400. shares compounds with TAAR1 agonist. inhibition, % at 3 µM;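 active = inhibition above the run cutoff, the mean inhibition of all test compounds plus 3 SD, cut at about 49% in these data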;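 note: beta-PEA stimulus applied at its EC80; loss of beta-PEA calcium signal after compound pretreatment read as receptor desensitization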
Ga16 antag count = inhibition of ATP-evoked calcium response in CHO-Ga16 cells, counter-screen for TAAR1 agonist project, cell-based, fluorescence; shares compounds with TAAR1 agonist; CHO-Ga16 ATP-induced calcium, Fluo-8 fluorescence; inhibition, % at 3 µM; hit rate 39% among 2,400; AID 651952, 2012;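 active = inhibition above the plate's mean compound inhibition plus 3 SD, computed per plate, cut at about 22% in these data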
Large screens that a line does not name were inactive (follow-up assays come after a bar, where shown).

CCNC(=O)N(C)[C@H]1C[C@H]2c3[nH]c4c(-c5ccc6c(c5)OCO6)cccc4c3CCN2C(=O)[C@H]1[C@H](C)O	none (no result: CHRM1 PAM, M1 ag, CHRM1 antagonist)
COc1cc(NC(=O)c2ccc(S(=O)(=O)N(C)c3ccccc3OC)cc2)cc(OC)c1	none
CCOC(=O)N[C@H](C(=O)N1CCC[C@H]1C(=O)NCCc1ccccc1Cl)c1ccccc1	TAAR1 agonist 69, TAAR1 antagonist 64 (no result: CHRM1 PAM, M1 ag, CHRM1 antagonist) | TAAR1 ag conf 85 | Ga16 ag counter inactive | TAAR1 desens 83 | Ga16 antag count inactive
O=C(CN1CCN(c2ccccc2)CC1)Nc1ccccc1C(=O)NCCc1ccccc1	TAAR1 agonist 76, TAAR1 antagonist 88 | TAAR1 ag conf 82 | Ga16 ag counter inactive | TAAR1 desens 75 | Ga16 antag count 32
CCCCCC(=O)NC(=S)Nc1ccc(N2CCCCC2)c(Cl)c1	none
CCOC(=O)C1(Cc2ccccc2C)CCCN(C(=O)c2ccccn2)C1 (stereo unspecified)	none
C[C@@H]1ON(C)[C@H]2C[C@H]3c4cc(N5CCCCC5)ccc4CCN3C[C@@H]12	none (no result: CHRM1 PAM, M1 ag, CHRM1 antagonist)
CCC(C)(C)NC(=O)C(c1cccc(OC)c1)N(C(=O)c1ccn[nH]1)c1cccc(OC)c1 (stereo unspecified)	TAAR1 agonist 50 | TAAR1 ag conf inactive | Ga16 ag counter 14 | TAAR1 desens inactive | Ga16 antag count 28
CCc1ncn(CCc2ccccc2OC)c1C(C)C	TAAR1 agonist 53 (no result: CHRM1 PAM, M1 ag, CHRM1 antagonist) | TAAR1 ag conf 63 | Ga16 ag counter inactive | TAAR1 desens inactive | Ga16 antag count inactive
Cc1cc(Br)cn2c(Cc3cccc(F)c3)c(-c3ccccc3)nc12	none
O=C(O)c1cccc(NC(=S)NC(=O)c2ccc3ccccc3c2)c1	TAAR1 agonist 73 | TAAR1 ag conf inactive | Ga16 ag counter 31 | TAAR1 desens inactive | Ga16 antag count inactive
COC(=O)[C@@]1(Cc2ccc(F)cc2)[C@H]2c3cc(C(=O)N4CCCC4)n(CCc4ccccn4)c3C[C@H]2CN1C(=O)c1ccccc1	TAAR1 agonist 88 (no result: CHRM1 PAM, M1 ag, CHRM1 antagonist) | TAAR1 ag conf 53 | Ga16 ag counter 14 | TAAR1 desens inactive | Ga16 antag count inactive
CC1CCCC(C)N1C(=O)CNCc1ccc2c(c1)OCO2 (stereo unspecified)	TAAR1 agonist 71 | TAAR1 ag conf inactive | Ga16 ag counter inactive | TAAR1 desens inactive | Ga16 antag count inactive
CC(=O)c1cccc(NC(=O)N2CCc3ccccc3C2)c1	TAAR1 agonist 56 | TAAR1 ag conf 62 | Ga16 ag counter inactive | TAAR1 desens inactive | Ga16 antag count inactive
C[C@H](NC(=O)c1[nH]cnc1C(=O)N[C@H](C)c1ccccc1)c1ccccc1	TAAR1 agonist 47 | TAAR1 ag conf 41 | Ga16 ag counter inactive | TAAR1 desens inactive | Ga16 antag count inactive
Cc1ccc(NC2=NCC(=O)N2CCc2ccccc2)cc1C	TAAR1 agonist 47 | TAAR1 ag conf 59 | Ga16 ag counter inactive | TAAR1 desens inactive | Ga16 antag count inactive
CNC(=O)c1ccccc1NC(=O)c1cccc(S(=O)(=O)N2CCC(C)CC2)c1	none
O=C(O)C1C2C=CC(C3CC23)C1C(=O)NCCc1ccccc1 (stereo unspecified)	TAAR1 agonist 91, TAAR1 antagonist 93 | TAAR1 ag conf 96 | Ga16 ag counter inactive | TAAR1 desens 97 | Ga16 antag count inactive
O=C(O)C1C2C=CC(C2)C1C(=O)NCCC1=CCCCC1 (stereo unspecified)	TAAR1 agonist 72, TAAR1 antagonist 71 | TAAR1 ag conf 89 | Ga16 ag counter inactive | TAAR1 desens 84 | Ga16 antag count inactive
CCCCCCCCN1C(=O)[C@H](CC(=O)NCc2cccc(C(F)(F)F)c2)C[C@@]2(C(=O)OC)CC(C)(C)CC=C12	none (no result: CHRM1 PAM, M1 ag, CHRM1 antagonist)
COC(=O)C1=C(C)N(C)C(=NCC2CC2)NC1c1ccc(F)cc1 (stereo unspecified)	none (no result: CHRM1 PAM, M1 ag, CHRM1 antagonist)
CCOC(=O)C1(C)CCCCCN1C(=O)/C=C/c1ccccc1 (stereo unspecified)	none
Cc1ccc(C(=O)Nn2c(O)c(C=C3N=c4ccccc4=N3)sc2=S)cc1	TAAR1 agonist 54 | TAAR1 ag conf 52 | Ga16 ag counter inactive | TAAR1 desens 59 | Ga16 antag count 23
CN(C)CCCOc1ccc(C(C)(C)c2ccccc2)cc1	TAAR1 agonist 75 | TAAR1 ag conf 45 | Ga16 ag counter inactive | TAAR1 desens inactive | Ga16 antag count inactive
CCOc1ccc(NC2=NCC(=O)N2CCc2ccccc2)cc1	TAAR1 agonist 70 | TAAR1 ag conf 81 | Ga16 ag counter 42 | TAAR1 desens 82 | Ga16 antag count 52
O=C(NCc1ccccc1)[C@@H]1CCCN1C(=O)[C@H]1CCCN1C(=O)c1c(F)cccc1F	none (no result: CHRM1 PAM, M1 ag, CHRM1 antagonist)
O=C(O)/C=C/C(=O)NCCC1=CCCCC1	TAAR1 agonist 73, TAAR1 antagonist 84 | TAAR1 ag conf 95 | Ga16 ag counter inactive | TAAR1 desens 97 | Ga16 antag count inactive
COc1cccc2cc(CC(=O)c3ccc(C)c(C)c3)c(=O)oc12	none
COC(=O)C1=C(C)N(Cc2ccccc2C(F)(F)F)C(=NCc2ccc3c(c2)OCO3)NC1CCc1ccccc1 (stereo unspecified)	none (no result: CHRM1 PAM, M1 ag, CHRM1 antagonist)
COc1ccc(C(CNC(=O)c2cccc(NC(=O)c3cccs3)c2)N2CCCC2)cc1 (stereo unspecified)	none
CCN(C)C1CN(Cc2cn(Cc3ccc(F)cc3)nn2)S(=O)(=O)C1 (stereo unspecified)	none (no result: CHRM1 PAM, M1 ag, CHRM1 antagonist)
COc1cc(NC(=O)c2ccc(OCc3c(C)noc3C)c(OC)c2)cc(OC)c1	none
Cc1ccc(Cl)cc1N1CCN(CC(O)COCc2ccco2)CC1 (stereo unspecified)	none
O=C(C[C@H]1C(=O)N(CCc2ccccc2)C[C@@H]1c1ccccc1)Nc1ccccc1	TAAR1 agonist 73 | TAAR1 ag conf 77 | Ga16 ag counter inactive | TAAR1 desens inactive | Ga16 antag count inactive
O=C(NCCN1C(=O)S/C(=C\c2ccc(Cl)cc2)C1=O)c1ccc(F)c(S(=O)(=O)N2CCOCC2)c1	none
